Data: PubChem BioAssay
Inconclusive results are not listed.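 How the source made its calls, unless noted: active means RAM network inhibition above 8.4% in each of two replicates, 3 SD over the compound average; inconclusive means above 8.4% inhibition in only one replicate; inactive means 8.4% inhibition or less in each replicate.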

Experiments:
[1] = S. cerevisiae growth inhibition in permissive medium (OD615), pilot counter-assay for S. cerevisiae lifespan shortening project, permissive growth control (AID 705;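 active means growth inhibition above 25% in both replicates, a cutoff set 3 SD above the mean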); details: OD615, 24 h, at 10 µM, stronger effect = higher value
In short: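 assay system = Saccharomyces cerevisiae strain carrying genetically modified DeaD replicative-lifespan system | technique = absorbance (optical density) at 615 nm | buffer or medium = permissive raffinose/galactose medium | timing = cells pre-grown 4 h, then 24 h compound exposure, 30 °C humidified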

[2] = S. cerevisiae growth inhibition in restrictive medium, OD615, pilot screen, restrictive growth control, yeast lifespan reduction project (AID 706;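 active means growth inhibition above a set limit, 3 SD over mean compound inhibition, in both replicates, cut at about 43% in these data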;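 further: modified DeaD lifespan yeast strain shifted to restrictive glucose medium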); details: OD615, 48 h, at 10 µM, stronger effect = higher value
In short: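 System: modified S. cerevisiae. Buffer or medium: CSMM-D glucose medium. Incubation: 4 h pre-growth plus 48 h compound exposure, 30 °C. Detection: absorbance (optical density) measured at 615 nm.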

[3] = doxorubicin toxicity protection in MRP-1 cells – H69AR cells, CellTiter-Glo, duplicate, MRP-1 activator project, pilot screen (AID 807;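 active means viability increase at or above a cutoff of the median across tested compounds plus 3 SD, cut at about 8.5% in these data, passing the limit was not always enough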;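 further: compound pretreatment 18-22 h then 72 h combined with doxorubicin; 0% = doxorubicin alone and 100% = vehicle without doxorubicin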); details: H69AR viability with doxorubicin, CellTiter-Glo luminescence; at 10 µM; stronger effect = higher value
[4] = viability of HCT116 without oncogenic beta-catenin – human colon tumor cells, pilot screen (AID 823;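 active means cell viability at or below a set limit in both duplicate runs, the limit being the all-compound median minus 4 SD, cut at about 23% in these data, passing the limit was not always enough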;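 further: 0% = wells killed by 20 µM Hyamine and 100% = untreated DMSO cell wells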); details: HCT116 beta-catenin knockout viability, CellTiter-Glo, 60 h; at 10 µM; stronger effect = lower value
[5] = viability of PTEN-null HCT116 cells – cell-based, HCT116 clonal line, CellTiter-Glo, pilot screen (AID 824;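 active means viability at or below 27.92% in each of two runs, the all-compound median minus 4 SD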;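 further: 0% = 20 µM Hyamine control and 100% = vehicle cell control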); details: HCT116 PTEN-deleted viability, 60 h, at 10 µM, stronger effect = lower value
[6] = RAM pathway blockade in budding yeast – dse1pr::URA3 reporter, 5-FOA selection, pilot screen (AID 869;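 active means inhibition over a set limit, the all-compound mean plus 3 SD, in both replicate runs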;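 further: 0% = DMSO wells with no growth and 100% = 10 µM 1-NA-PP1 with full growth; RAM network block rescues cells from 5-FOA so hits raise OD615 growth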); details: S. cerevisiae dse1pr::URA3 5-FOA growth, OD615, 2 d; at 10 µM; stronger effect = higher value; strain carries analog-sensitive mutant Cbk1 kinase
[7] = RAM signaling pathway blockade in yeast – S. cerevisiae, Pdr1DBD-CYC8 efflux-inhibited sensitized strain, primary screen (AID 1298);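 further: 0% = DMSO untreated cells without growth and 100% = 10 µM 1-NA-PP1 full growth; higher means more yeast growth rescued from 5-FOA killing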; details: S. cerevisiae cbk1-as DSE1-URA3 strain, 5-FOA growth OD615, 2 d; at 50 µM; stronger effect = higher value

Cc1cc(-c2c(C)n([O-])c(C)c(C)[n+]2=O)ccc1F
inactive: growth inhibition [1] -10.8% | growth inhibition [2] -3.75% | viability increase [3] 0.1% | viability [4] 102% | viability [5] 98.2% | inhibition [6] 1.03% | RAM network inhibition [7] 0.32%

CC(=O)Nc1nc2cc3c(cc2s1)OCO3
inactive: growth inhibition [1] -3.77% | growth inhibition [2] -8.01% | viability increase [3] -1.9% | viability [4] 96.4% | viability [5] 91.9% | inhibition [6] 1.81% | RAM network inhibition [7] 5.55%

COc1ccc(OC)c(S(=O)(=O)NCc2cn3c(C)csc3n2)c1
inactive: growth inhibition [1] -10.1% | growth inhibition [2] 5.41% | viability increase [3] -1.77% | viability [4] 103% | viability [5] 96.5% | inhibition [6] 0.045% | RAM network inhibition [7] 5.95%

CCN1CCN(CCCNC(=O)c2ccc3c(c2)NC(=O)c2ccccc2S3)CC1
inactive: growth inhibition [1] -15.9% | growth inhibition [2] -14.5% | viability increase [3] -2.37% | viability [4] 90.6% | viability [5] 95.4% | inhibition [6] 0.905% | RAM network inhibition [7] 5.84%

CCN(CC)CCNC(=O)c1cc2c(=O)n(C)c3ccccc3c2n1C
inactive: growth inhibition [1] -4.52% | growth inhibition [2] -6.67% | viability increase [3] -4.8% | viability [4] 49.8% | viability [5] 51.4% | inhibition [6] 1.88% | RAM network inhibition [7] 0.31%

CC(=O)N1CCc2cc(C(=O)CN3CCN(c4ccccc4F)CC3)ccc21
inactive: growth inhibition [1] -7.16% | growth inhibition [2] -7.33% | viability increase [3] -3.19% | viability [4] 93.7% | viability [5] 88% | inhibition [6] 2.17% | RAM network inhibition [7] 2.34%

COc1ccc(C2c3c(oc4ccccc4c3=O)C(=O)N2c2ccccn2)cc1 (stereo not drawn)
inactive: growth inhibition [1] -12.9% | growth inhibition [2] -7.65% | viability increase [3] -0.92% | viability [4] 90.9% | viability [5] 91% | inhibition [6] 3.71% | RAM network inhibition [7] 4.85%

CCOC(=O)CN1CC23C=CC(O2)C(C(=O)NCc2ccccc2OC)C3C1=O (stereo not drawn)
inactive: growth inhibition [1] 1.34% | growth inhibition [2] 8.84% | viability increase [3] -3.18% | viability [4] 103% | viability [5] 102% | inhibition [6] 2.3% | RAM network inhibition [7] 0.15%

COc1ccc(OCC(=O)OCCN2C(=O)c3ccccc3C2=O)cc1
inactive: growth inhibition [1] 3.16% | growth inhibition [2] -3.81% | viability increase [3] -0.31% | viability [4] 101% | viability [5] 106% | inhibition [6] 0.97% | RAM network inhibition [7] 8.21%

CCCCCn1c(NC2CCCCC2)nc2c1c(=O)[nH]c(=O)n2C
inactive: growth inhibition [1] -15.8% | growth inhibition [2] -18.2% | viability increase [3] -3.48% | viability [4] 83.3% | viability [5] 86.1% | inhibition [6] 1.53% | RAM network inhibition [7] -0.84%

COc1cc(=O)[nH]c(=O)n1C(=O)Cc1ccccc1
inactive: growth inhibition [1] -1.48% | growth inhibition [2] -1.73% | viability increase [3] 0% | viability [4] 97.4% | viability [5] 104% | inhibition [6] -0.145% | RAM network inhibition [7] 4.08%

COC(=O)COC(=O)c1ccc(Oc2nc(OC)nc(N(C)C)n2)cc1
inactive: growth inhibition [1] -10.3% | growth inhibition [2] -13.7% | viability increase [3] 0.83% | viability [4] 103% | viability [5] 104% | inhibition [6] 1.35% | RAM network inhibition [7] 2.76%

COc1ccccc1-c1cc(C(F)(F)F)nc(N2CCN(c3ccccc3)CC2)n1
inactive: growth inhibition [1] -2.88% | growth inhibition [2] -13.6% | viability increase [3] -1.89% | viability [4] 77.5% | viability [5] 78.8% | inhibition [6] 3.9% | RAM network inhibition [7] 4.72%

O=C1c2oc3ccc(F)cc3c(=O)c2C(c2cccc(O)c2)N1CCCN1CCOCC1 (stereo not drawn)
inactive: growth inhibition [1] -6.24% | growth inhibition [2] -8.16% | viability increase [3] 0.39% | viability [4] 99% | viability [5] 96.2% | inhibition [6] 0.63% | RAM network inhibition [7] 0.27%

O=C1C2CCCN2C(c2ccccc2F)N1c1cccc(Cl)c1 (stereo not drawn)
inactive: growth inhibition [1] 1.87% | growth inhibition [2] 1.65% | viability increase [3] -0.32% | viability [4] 97.8% | viability [5] 102% | inhibition [6] -0.43% | RAM network inhibition [7] 1.7%

c1ccc(C(Cc2nc(-c3cccnc3)no2)c2ccccc2)cc1
inactive: growth inhibition [1] -8.42% | growth inhibition [2] -4.57% | viability increase [3] 0.35% | viability [4] 90.8% | viability [5] 88.2% | inhibition [6] 1.46% | RAM network inhibition [7] 7.55%

C=COCCn1c(-c2nonc2N)nc2ccccc21
inactive: growth inhibition [1] -6.54% | growth inhibition [2] -3.9% | viability increase [3] -4.61% | viability [4] 82.4% | viability [5] 74.9% | inhibition [6] 1.75% | RAM network inhibition [7] 6.18%

CCCc1cc(C(=O)N(C2CCCCC2)C2CCCCC2)no1
inactive: growth inhibition [1] 4.36% | growth inhibition [2] 14.7% | viability increase [3] -5.51% | viability [4] 74.5% | viability [5] 80.8% | inhibition [6] 1.57% | RAM network inhibition [7] 6.03%

COC(=O)c1cccnc1-n1c(=O)c2cccnc2n(Cc2cccc(OC)c2)c1=O
inactive: growth inhibition [1] -13.7% | growth inhibition [2] 4.94% | viability increase [3] -3.24% | viability [4] 101% | viability [5] 92.7% | inhibition [6] 0.47% | RAM network inhibition [7] -1.41%

CCc1nnc(NC(=O)CSc2nccn2-c2cccc(C)c2)s1
inactive: growth inhibition [1] -8.43% | growth inhibition [2] 11.6% | viability increase [3] 0.02% | viability [4] 109% | viability [5] 98.1% | inhibition [6] 0.64% | RAM network inhibition [7] 5.11%

Cn1c(NC(=O)c2ccccc2)cc(=O)n(C)c1=O
inactive: growth inhibition [1] -19% | growth inhibition [2] -9.99% | viability increase [3] -1.36% | viability [4] 100% | viability [5] 93.8% | inhibition [6] 1.12% | RAM network inhibition [7] 1.26%

COCCN(CCOC)Cc1c(C)[nH]c2c(C)c(C)ccc2c1=O
inactive: growth inhibition [1] -16.2% | growth inhibition [2] -9.49% | viability increase [3] -1.96% | viability [4] 96.8% | viability [5] 100% | inhibition [6] 2.54% | RAM network inhibition [7] 3.28%

CCOCCCNC(=O)Cn1cc2c(n1)CCCC2
inactive: growth inhibition [1] 3.43% | growth inhibition [2] 1.36% | viability increase [3] -0.46% | viability [4] 105% | viability [5] 98.8% | inhibition [6] 1.91% | RAM network inhibition [7] 1.03%

N=c1c2c3c(sc2nc2n1CCCCC2)CCCCC3
inactive: growth inhibition [1] -5.75% | growth inhibition [2] -13.7% | viability increase [3] -5.46% | viability [4] 67.7% | viability [5] 71.7% | inhibition [6] 0.715% | RAM network inhibition [7] 5.69%
